Results from different studies.
Lines come from different studies, so protocols differ.
Read-out: binding
CDK4: Cyclin-dependent kinase 4 (CDK4, Homo sapiens, UniProt P11802)
CDK4 with cyclin D1: Cyclin-dependent kinase 4, with cyclin D1 (CDK4, Homo sapiens, UniProt P11802)
CDK4 with cyclin D3: Cyclin-dependent kinase 4, with cyclin D3 (CDK4, Homo sapiens, UniProt P11802)

COc1ccc2[nH]c3c4[nH]c5ccc(OC)cc5c4c4c(c3c2c1)C(=O)NC4=O  remaining binding (CDK4; 1 µM): 100%
C1=C/COCc2cc(ccc2OCCN2CCCC2)Nc2nccc(n2)-c2cccc(c2)COC/1  remaining binding (CDK4; 0.1 µM): 99%
Cc1ccc(NC(=O)c2ccnc(C(F)(F)F)c2)cc1-c1cc(OCCO)nc(N2CCOCC2)c1  remaining binding (CDK4 with cyclin D1; 1 µM): 97%
Cc1cc(S(=O)(=O)N[C@H]2CC[C@H](CN3CCN(c4ccc(C5CCC(=O)NC5=O)cc4F)CC3)CC2)ccc1Nc1ncc(C(F)(F)F)c(N2CCC[C@](C)(O)C2)n1 (stereo partly drawn)  remaining binding (CDK4 with cyclin D3; competition with immobilised ligand; 1 µM): 52%
CN1CCN(C(=O)c2ccc(NC(=O)Nc3ccc(N(C)c4ccnc(Nc5ccc(CS(C)(=O)=O)cc5)n4)cc3)cc2)CC1  remaining binding (CDK4 with cyclin D1; 1 µM): 77%
C[C@]1(O)CCCN(c2nc(Nc3ccc(S(=O)(=O)N[C@H]4CC[C@H](CN5CCN(c6ccc(C7CCC(=O)NC7=O)cc6F)CC5)CC4)cc3F)ncc2C(F)(F)F)C1 (stereo partly drawn)  remaining binding (CDK4; competition with immobilised ligand; 1 µM): 97%
CCCCC(=O)Nc1ccc(-c2ccc3ncn(CCC)c(=O)c3c2)cn1  remaining binding (CDK4 with cyclin D3; competition with immobilised ligand; 0.5 µM): 95%
CNS(=O)(=O)c1ccc(Nc2ncc(C(F)(F)F)c(N3CCC[C@](C)(O)C3)n2)c(C)c1  remaining binding (CDK4 with cyclin D3; competition with immobilised ligand; 1 µM): 33%
COc1ccc2oc(-c3ccc4nc(N)oc4c3)c/c(=N\c3ccccc3NC(=O)CCN)c2c1  remaining binding (CDK4 with cyclin D3; 1 µM): 93%
